In ChEMBL document CHEMBL4342502, “Synthesis and Antichlamydial Activity of Molecules Based on Dysregulators of Cylindrical Proteases” (J Med Chem, 2020):
≈ marks a conversion by molar mass, not a printed value. Calls of active or inactive are those of the source. The rule behind the calls is not given here.

Key:
Chlamydia trachomatis [1] = assay: (§1) Anti-chlamydial activity against Chlamydia trachomatis Serovar LGV-L2 infected in Hep2 cells assessed as reduction in chlamydial inclusion growth by measuring appearance of small and irregular inclusions at 50 ug/ml treated at 8 hrs post-infection and 24 hrs later re-infecting fresh Hep2 cells monolayer with infected cells and measured at 24 hrs post re-infection by immunofluorescence staining based microscopy analysis; format: functional, organism-based
Method in brief: (§2)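 HEp-2 cells in DMEM with 10% FBS, infected with C. trachomatis L2 at MOI 1. Compounds added 8 hpi in triplicate; DMSO stocks at 50 mg/mL. At 24 hpi lysates collected in sucrose storage medium, frozen at −80 °C, and used to infect fresh HEp-2 monolayers in 10-fold dilutions. After 24 h, stained with goat anti-MOMP and Alexa488 secondary. Inclusions counted in 15 fields at 20x; IFU = mean count per field corrected for dilution.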

[2] = Drug metabolism in human liver microsomes assessed as 1-[4-[(4-chlorophenyl)methyl]piperazin-1-yl]-2-methyl-2-[[5-(trifluoromethyl)-2-pyridyl]sulfonyl]propan-1-one formation at 1 ug/ml after 10 to 60 mins by LC-MS/MS analysis; format: ADME, Microsome
Staphylococcus aureus = assay: Antibacterial activity against methicillin-resistant Staphylococcus aureus ATCC 43300 assessed as bacterial growth inhibition at 32 ug/ml measured after 16 hrs by broth microdilution method; format: functional, organism-based
Chlamydia trachomatis [3] = assay: (§3) Activation of recombinant Chlamydia trachomatis Serovar LGV-L2 C-terminal 6xhis-tagged ClpP1/ClpP2 dimer expressed in Escherichia coli assessed as induction of casein degradation at 0.1 to 1 uM using FITC-labelled casein as substrate pretreated with enzyme for 30 mins followed by substrate addition and measured every 3 mins for 3 hrs in absence of AAA+ chaperone by fluorescence based tecan-plate reader assay
Method in brief: (§4)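 Recombinant C-terminal His6-tagged ClpP, expressed in a clpAPX-null E. coli strain and purified (mammalian ClpP without mitochondrial signal, codon-optimized). ClpP at 1 or 0.1 μM (E. coli), 1 μM (human, mouse) or 6 μM (chlamydial ClpP1 and ClpP2) preincubated with compound or DMSO, 30 min, 32 °C, in HEPES pH 7.6/KCl/MgCl2/DTT/glycerol buffer. 20 μM FITC-casein then added. Fluorescence (ex 490/em 525 nm) read every 3 min for 3 h. At least three runs on at least two protein preparations.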

Chlamydia trachomatis [4] = assay: as §1, with “infectivity” for “inclusion growth”, “decrease in inclusion forming units” for “appearance of small and irregular inclusions”; format: functional, organism-based; method in brief: as §2
Candida albicans = assay: Antifungal activity against Candida albicans ATCC 90028 assessed as fungal growth inhibition at 32 ug/ml measured after 16 hrs by broth microdilution method; format: functional, organism-based
Chlamydia trachomatis [5] = assay: as §3, with “ClpP2” for “ClpP1/ClpP2 dimer”; method in brief: as §4
Chlamydia trachomatis [6] = assay: as §1, with “50 to 100” for “50”; format: functional, organism-based; method in brief: as §2
[7] = biological target: ATP-dependent Clp protease proteolytic subunit (Escherichia coli (strain K12)) (UniProt P0A6G7); assay: as §3, with “recombinant” for “recombinant Chlamydia trachomatis Serovar LGV-L2 C-terminal 6xhis-tagged ClpP1/ClpP2 dimer expressed in”, “coli ClpP” for “coli”; method in brief: as §4
Chlamydia trachomatis [8] = assay: Bacteriostatic activity against Chlamydia trachomatis Serovar LGV-L2 infected in Hep2 cells assessed as loss of inclusion morphology at 50 ug/ml treated at 8 hrs post infection and incubated for 16 hrs followed by compound washout and further incubated for 24 hrs by immunofluorescence staining based microscopic assay; format: functional, organism-based
Method in brief: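 Medium was then removed, wells washed three times with Hanks' balanced salt solution, and compound-free medium added; incubation continued 24 h. Read-out by IFU re-infection and anti-MOMP immunofluorescence, as in the IFU protocol.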

[9] = Cytotoxicity against immortal human HaCaT cells assessed as reduction in cell viability at 50 ug/ml after 24 hrs by CCK-8 assay relative to control; format: cell-based; conditions: read-out: INH
Method in brief: (§5)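 HeLa 229 and HaCaT cells in DMEM with 10% FBS and 1% penicillin/streptomycin, 37 °C, 5% CO2, seeded at 5000 cells/well. Next day treated with 50 μg/mL in triplicate, with matching DMSO controls. After 24 h, CCK-8 added for 2 h; corrected absorbance read at 450 nm.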

Chlamydia trachomatis [10] = assay: as §1, with “growth” for “growth by measuring appearance of small and irregular inclusions at 50 ug/ml”; format: functional, organism-based
Method in brief: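 HEp-2 cells grown in DMEM with 2% L-glutamine and 10% FBS at 37 °C. Infected with C. trachomatis L2 at MOI 1, with compound added in triplicate at 8 hpi. At 24 hpi, lysates were collected in sucrose storage medium, frozen at −80 °C and passed as 10-fold dilutions onto fresh HEp-2. After 24 h, stained with goat anti-MOMP then Alexa488 secondary. IFU taken as mean inclusions across 15 fields (20x), corrected for dilution.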

Chlamydia trachomatis [11] = assay: Anti-chlamydial activity against Chlamydia trachomatis Serovar LGV-L2 infected in Hep2 cells assessed as inhibition of chlamydial inclusion at 50 ug/ml treated at 8 hrs post infection and measured at 24 hrs post-infection by immunofluorescence assay; format: functional, organism-based
Method in brief: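 HEp-2 cells infected with C. trachomatis serovar L2. Compounds at 50 μg/mL added 8 hpi; inclusion number and size assessed by immunofluorescence at 24 hpi against untreated cells. Cell morphology and viability checked by phase-contrast microscopy.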

Chlamydia trachomatis [12] = assay: Inhibition of recombinant Chlamydia trachomatis Serovar LGV-L2 C-terminal 6xhis-tagged ClpP1/ClpP2 dimer expressed in Escherichia coli at 0.1 to 1 uM by […] fluorescent peptide assay
Chlamydia trachomatis [13] = assay: Anti-Chlamydial activity against Chlamydia trachomatis Serovar LGV-L2 infected in Hep2 cells assessed as reduction in size and number of chlamydial inclusion at 5.2 to 50 ug/ml treated at 8 hrs post-infection and 24 hrs later re-infecting fresh Hep2 cells monolayer with infected cells and measured at 24 hrs post re-infection by immunofluorescence staining based microscopy analysis; format: functional, organism-based; method in brief: as §2
[14] = Half life in human liver microsomes at 1 ug/ml measured up to 60 mins by LC-MS/MS analysis; format: ADME, Microsome; conditions: microsomes, 1 h
Method in brief: (§6)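 Human liver microsomes (1.0 mg/mL protein) in 100 mM phosphate pH 7.4 with 10 mM MgCl2 and 2 mM NADPH, preincubated 10 min at 37 °C. Reaction started with compound at 1 μg/mL. Sampled at 0, 5, 15, 20, 30, 45 and 60 min and quenched in methanol with internal standard. Controls: no NADPH (negative), testosterone (positive). Analysed by LC-MS/MS, triplicate.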

HEp-2 = assay: Toxicity in human Hep2 cells infected with Chlamydia trachomatis Serovar LGV-L2 at 100 ug/ml treated at 8 hrs post-infection and 24 hrs later re-infecting fresh Hep2 cells monolayer with infected cells and measured at 24 hrs post re-infection by immunofluorescence staining based microscopy analysis; format: cell-based
[15] = Hepatic intrinsic clearance in human liver microsomes at 1 ug/ml measured per kg body weight up to 60 mins by LC-MS/MS analysis; format: ADME, Microsome; conditions: 1 h
HaCaT = assay: Cytotoxicity against immortal human HaCaT cells assessed as reduction in cell viability at 50 ug/ml after 24 hrs by CCK-8 assay; format: cell-based; method in brief: as §5
[16] = Intrinsic clearance in human liver microsomes at 1 ug/ml measured per mg protein up to 60 mins by LC-MS/MS analysis; format: ADME, Microsome; conditions: microsomes, 1 h; method in brief: as §6

Chain of ATP-dependent Clp protease proteolytic subunit (Escherichia coli (strain K12)) (P0A6G7 whole entry): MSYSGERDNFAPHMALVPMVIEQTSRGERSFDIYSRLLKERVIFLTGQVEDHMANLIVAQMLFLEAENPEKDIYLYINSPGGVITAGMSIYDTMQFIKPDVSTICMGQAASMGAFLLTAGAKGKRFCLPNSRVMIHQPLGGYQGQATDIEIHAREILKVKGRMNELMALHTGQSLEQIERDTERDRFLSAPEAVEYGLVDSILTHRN

Row | SMILES | inhibition (Staphylococcus aureus) | Activity (Chlamydia trachomatis [3]) | inhibition (Chlamydia trachomatis [4]) | inhibition (Candida albicans) | Activity (Chlamydia trachomatis [5]) | inhibition (Chlamydia trachomatis [11]) | t1/2 [14] [min] | further results
1 | CC(C)(C(=O)N1CCN(Cc2ccc(Cl)cc2)CC1)S(=O)(=O)c1ccc(C(F)(F)F)cn1 | inactive | inactive | Active | inactive | inactive | Active | < 2 | inhibition (Chlamydia trachomatis [1]): Active; Drug metabolism [2]: Metabolite_Detected; inhibition (Chlamydia trachomatis [6]): Active; Activity [7]: Active; inhibition (Chlamydia trachomatis [8]): Active; cytotoxicity at 24 h, 50 ug/ml [9]: 50%; inhibition (Chlamydia trachomatis [10]): Dose-dependent effect; IC50 (Chlamydia trachomatis [10]; Serovar LGV-L2, HEp-2): 5.2 mg/L (≈ 10.6 µM); inhibition (Chlamydia trachomatis [12]): inactive; inhibition (Chlamydia trachomatis [13]): Active; Activity (HEp-2): Non-Toxic
2 | CC(C)(C(=O)NCCCc1ccccc1)S(=O)(=O)c1ccc(C(F)(F)F)cc1 | inactive | Active | Active | inactive | Active | Active | 6.13 | CLH [15]: 53.4 L/h/kg; Activity (HaCaT): Toxic; microsomal intrinsic clearance [16]: 113.09 µL/min
